Test results reported in ChEMBL document CHEMBL1156262, “Substituted benzothiophene or benzofuran derivatives as a novel class of bone morphogenetic protein-2 up-regulators: synthesis, structure-activity relationships, and preventive bone loss efficacies in senescence accelerated mice (SAMP6) and ovariectomized rats” (J Med Chem, 2010).
Activity calls are given as the source filed them. The rule behind the calls is not given here.

Experiments:
Mus musculus [1] = test: Induction of bone mineral density in SAMP6 mouse assessed as whole body BMD at 30 mg/kg/day, po measured after 2 months; type: functional, organism-based
Summary of the method: (§1)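 SAMP6 mice, 5 months old, n = 5 per group, given compound in 0.5% methylcellulose by gavage daily. Dual-energy X-ray absorptiometry under pentobarbital anaesthesia (50 mg/kg ip), animals prone, at 0, 4, 8 and 12 weeks of treatment. Regions of interest were whole body, spine and left hind leg.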

Mus musculus [2] = test: Induction of bone mineral density in SAMP6 mouse assessed as whole body BMD at 10 mg/kg/day, po measured after 2 months; type: functional, organism-based; conditions: 30 mg/kg, in the assay text read “30 mg/kg/day” for “10 mg/kg/day”; summary of the method: as §1
Mus musculus [3] = test: Induction of bone mineral density in SAMP6 mouse assessed as whole body BMD at 10 mg/kg/day, po measured after 1 month; type: functional, organism-based; conditions: 30 mg/kg, in the assay text read “30 mg/kg/day” for “10 mg/kg/day”; summary of the method: as §1
[4] = Induction of BMP2 expression in mouse calcarial MC3T3-E1 cells stably transfected with mouse BMP2 promotor-luciferase assessed as upregulation rate at 4 uM; type: functional, cell-based
Summary of the method: (§2)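 Reporter assay in murine calvarial MC3T3-E1 cells stably carrying the mouse BMP-2 promoter fused to firefly luciferase (pGL4BMP-2). Cells grown in DMEM with 10% heat-inactivated FBS at 37 °C and 5% CO2. Test compounds at 4.0 μM; lovastatin at 0.4 μM as positive control; 0.1% DMSO as negative control. Up-regulation rate = (RLU of test − RLU of negative control)/RLU of negative control × 100.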

Mus musculus [5] = test: Induction of bone mineral density in SAMP6 mouse assessed as whole body BMD at 30 mg/kg/day, po measured after 3 months; type: functional; summary of the method: as §1
Mus musculus [6] = test: Induction of bone mineral density in SAMP6 mouse assessed as spine BMD at 30 mg/kg/day, po measured after 3 months; type: functional; summary of the method: as §1
Mus musculus [7] = test: Induction of bone mineral density in SAMP6 mouse assessed as left hind leg BMD at 30 mg/kg/day, po measured after 3 months; type: functional; summary of the method: as §1
Mus musculus [8] = test: Induction of bone formation in SAMP6 mouse right femora assessed as trabecular bone volume percentage at 30 mg/kg/day, po measured after 3 months by bone histomorphometry; type: functional, Trabecula
Summary of the method: (§3)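 SAMP6 mice, 5 months old, n = 5 per group (3 male, 2 female), randomized by initial BMD. Given compound in 0.5% methylcellulose by gavage daily for 3 months. Proximal third of the right femur fixed in 4% paraformaldehyde, cut as undecalcified sections, and scored by image analysis for histomorphometry.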

Mus musculus [9] = test: Induction of bone formation in SAMP6 mouse right femora assessed as trabecular formation surface percentage at 30 mg/kg/day, po measured after 3 months by bone histomorphometry; type: functional, Trabecula; summary of the method: as §3
Mus musculus [10] = test: Induction of bone formation in SAMP6 mouse right femora assessed as trabecular resorption surface percentage at 30 mg/kg/day, po measured after 3 months by bone histomorphometry; type: functional, Trabecula; summary of the method: as §3
Mus musculus [11] = test: Induction of bone formation in SAMP6 mouse right femora assessed as average osteoid width at 30 mg/kg/day, po measured after 3 months by bone histomorphometry; type: functional; summary of the method: as §3
Mus musculus [12] = test: Induction of BMP2 expression in SAMP6 mouse osteoblast at 10 mg/kg/day, po after 3 months by immunohistochemical analysis; type: functional, organism-based
Summary of the method: (§4)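 SAMP6 mice, 5 months old, male and female, n = 5 per group (3 male, 2 female). Dosed by gavage with compound suspended in 0.5% methylcellulose daily for 3 months; the vehicle group received methylcellulose only. Proximal third of the left femur fixed in 4% neutral paraformaldehyde for 24 h, decalcified in 10% EDTA at 4 °C for 4 weeks, then frozen-sectioned at 5 μm. Stained with rabbit polyclonal anti-BMP-2 and an alkaline phosphatase secondary. BMP-2-positive area was taken as a percentage of bone tissue area, averaged over five fields below the epiphyseal plate.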

Mus musculus [13] = test: Induction of BMP2 expression in SAMP6 mouse osteoblast at 30 mg/kg/day, po after 3 months by immunohistochemical analysis; type: functional, organism-based; summary of the method: as §4
Mus musculus [14] = test: Induction of BMP2 expression in SAMP6 mouse bone marrow stroma at 30 mg/kg/day, po after 3 months by immunohistochemical analysis; type: functional, organism-based; summary of the method: as §4
Mus musculus [15] = test: Induction of BMP2 expression in SAMP6 mouse cartilage cells at 30 mg/kg/day, po after 3 months by immunohistochemical analysis; type: functional, organism-based; summary of the method: as §4
Mus musculus [16] = test: Toxicity in SAMP6 mouse assessed as pathological changes in heart at 30 mg/kg/day, po after 3 months by histomorphology; type: organism-based; design: route oral; conditions: in vivo
Summary of the method: (§5)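 SAMP6 mice, n = 5 per group, dosed orally at 30 mg/kg/day in 0.5% methylcellulose for 3 months. Heart, liver, spleen, lung and kidney harvested, weighed and examined histologically. Organ/body weight indexes, body weight, and 24 h water and food intake (g/g body weight) compared with vehicle controls.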

Mus musculus [17] = test: Toxicity in SAMP6 mouse assessed as pathological changes in spleen at 30 mg/kg/day, po after 3 months by histomorphology; type: organism-based; design: route oral; conditions: in vivo; summary of the method: as §5
Mus musculus [18] = test: Toxicity in SAMP6 mouse assessed as pathological changes in liver at 30 mg/kg/day, po after 3 months by histomorphology; type: organism-based; design: route oral; conditions: in vivo; summary of the method: as §5
Mus musculus [19] = test: Toxicity in SAMP6 mouse assessed as pathological changes in lung at 30 mg/kg/day, po after 3 months by histomorphology; type: organism-based; design: route oral; conditions: in vivo; summary of the method: as §5
Mus musculus [20] = test: Toxicity in SAMP6 mouse assessed as pathological changes in kidney at 30 mg/kg/day, po after 3 months by histomorphology; type: organism-based; design: route oral; conditions: in vivo; summary of the method: as §5
Mus musculus [21] = test: Toxicity in SAMP6 mouse assessed as increase in body weight at 30 mg/kg/day, po after 3 months; type: organism-based; design: route oral; conditions: in vivo; summary of the method: as §5
Mus musculus [22] = test: Toxicity in SAMP6 mouse assessed as change in 24 hrs water consumption at 30 mg/kg/day, po after 3 months; type: organism-based; design: route oral; conditions: in vivo; summary of the method: as §5
Mus musculus [23] = test: Toxicity in SAMP6 mouse assessed as change in 24 hrs food consumption at 30 mg/kg/day, po after 3 months; type: organism-based; design: route oral; conditions: in vivo; summary of the method: as §5
[24] = Toxicity in po dosed Kunming mouse assessed as mortality treated for 3 days measured after 17 days; type: organism-based; conditions: in vivo
Summary of the method: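 Male and female Kunming mice (18-21 g), six per group (three males, three females), were dosed orally at 500 or 700 (mg/kg)/day for 3 days. They were closely watched for deaths over the 3 dosing days and the following 14 days (17 days in total).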

Mus musculus [25] = test: Induction of bone mineral density in SAMP6 mouse assessed as whole body BMD at 30 mg/kg/day, po measured after 2 months
Mus musculus [26] = test: Induction of bone mineral density in SAMP6 mouse assessed as spine BMD at 10 mg/kg/day, po measured after 3 months; type: functional; summary of the method: as §1
Mus musculus [27] = test: Induction of bone mineral density in SAMP6 mouse assessed as whole body BMD at 10 mg/kg/day, po measured after 3 months; type: functional; summary of the method: as §1
Mus musculus [28] = test: Induction of bone mineral density in SAMP6 mouse assessed as spine BMD at 10 mg/kg/day, po measured last 2 months; type: functional, organism-based; summary of the method: as §1
[29] = Induction of BMP2 expression in mouse […] MC3T3-E1 cells stably transfected with mouse BMP2 promotor-luciferase assessed as upregulation rate at 0.4 uM; type: functional, cell-based; summary of the method: as §2
Mus musculus [30] = test: Induction of bone mineral density in SAMP6 mouse assessed as left hind leg BMD at 10 mg/kg/day, po measured after 3 months; type: functional; summary of the method: as §1
Mus musculus [31] = test: Induction of bone formation in SAMP6 mouse right femora assessed as trabecular bone volume percentage at 10 mg/kg/day, po measured after 3 months by bone histomorphometry; type: functional, Trabecula; summary of the method: as §3
Mus musculus [32] = test: Induction of bone formation in SAMP6 mouse right femora assessed as trabecular formation surface percentage at 10 mg/kg/day, po measured after 3 months by bone histomorphometry; type: functional, Trabecula; summary of the method: as §3
Mus musculus [33] = test: Induction of bone formation in SAMP6 mouse right femora assessed as trabecular resorption surface percentage at 10 mg/kg/day, po measured after 3 months by bone histomorphometry; type: functional, Trabecula; summary of the method: as §3
Mus musculus [34] = test: Induction of bone formation in SAMP6 mouse right femora assessed as average osteoid width at 10 mg/kg/day, po measured after 3 months by bone histomorphometry; type: functional; summary of the method: as §3

Structure (SMILES): C[S+]([O-])CC(=O)c1cc2ccccc2s1 (centres undefined)
- Activity (Mus musculus [1]): Active
- Activity (Mus musculus [2]): Active
- Activity (Mus musculus [3]): Active
- Activity [4]: 19.7%
- Activity (Mus musculus [5]): 0.072 g/cm2
- Activity (Mus musculus [6]): 0.09 g/cm2
- Activity (Mus musculus [7]): 0.05 g/cm2
- Activity (Mus musculus [8]): 5.95%
- Activity (Mus musculus [9]): 5.13%
- Activity (Mus musculus [10]): 6.45%
- Activity (Mus musculus [11]): 5.85 µm
- Activity (Mus musculus [12]): Active
- Activity (Mus musculus [13]): Active
- Activity (Mus musculus [14]): Active
- Activity (Mus musculus [15]): inactive
- Activity (Mus musculus [16]): Non-toxic
- Activity (Mus musculus [17]): Non-toxic
- Activity (Mus musculus [18]): Non-toxic
- Activity (Mus musculus [19]): Non-toxic
- Activity (Mus musculus [20]): Non-toxic
- Activity (Mus musculus [21]): Non-toxic
- Activity (Mus musculus [22]): Non-toxic
- Activity (Mus musculus [23]): Non-toxic
- LD50 at 408 h [24]: > 700 mg/kg

Structure (SMILES): CCOC(=O)c1cc2ccccc2s1
- Activity [4]: 8.2%

Structure (SMILES): CCOC(=O)c1ccc2sc(C(=O)/C=C/c3ccccc3)cc2c1
- Activity [4]: 12.6%

Structure (SMILES): O=C(/C=C/c1ccccc1Cl)c1cc2ccccc2s1
- Activity [4]: 2%

Structure (SMILES): COc1ccc(/C=C/C(=O)c2cc3ccccc3s2)cc1
- Activity (Mus musculus [3]): Active
- Activity [4]: 27.3%
- Activity (Mus musculus [5]): 0.07 g/cm2
- Activity (Mus musculus [6]): 0.089 g/cm2
- Activity (Mus musculus [7]): 0.05 g/cm2
- Activity (Mus musculus [8]): 8.94%
- Activity (Mus musculus [9]): 6.54%
- Activity (Mus musculus [10]): 6.29%
- Activity (Mus musculus [11]): 5.5 µm
- Activity (Mus musculus [12]): Active
- Activity (Mus musculus [13]): Active
- Activity (Mus musculus [14]): Active
- Activity (Mus musculus [15]): inactive
- Activity (Mus musculus [16]): Non-toxic
- Activity (Mus musculus [17]): Non-toxic
- Activity (Mus musculus [18]): Non-toxic
- Activity (Mus musculus [19]): Non-toxic
- Activity (Mus musculus [20]): Non-toxic
- Activity (Mus musculus [21]): Non-toxic
- Activity (Mus musculus [22]): Non-toxic
- Activity (Mus musculus [23]): Non-toxic
- LD50 at 408 h [24]: > 500 mg/kg
- Activity (Mus musculus [25]): Active

Structure (SMILES): O=C(/C=C/c1ccccc1)c1cc2ccccc2s1
- Activity [4]: 15.4%

Structure (SMILES): CS(=O)(=O)CC(=O)c1cc2ccccc2s1
- Activity [4]: 5.1%

Structure (SMILES): CCOC(=O)c1cc2cc(C(=O)OC)ccc2s1
- Activity [4]: 49.8%

Structure (SMILES): CCOC(=O)c1cc2ccccc2o1
- Activity [4]: 7.1%

Structure (SMILES): CCOC(=O)c1cc2cccc(F)c2o1
- Activity [4]: -18.1%

Structure (SMILES): C[S+]([O-])CC(=O)c1cc2ccccc2o1 (centres undefined)
- Activity [4]: 3.9%

Structure (SMILES): CCOC(=O)c1ccc2sc(C(=O)/C=C/c3ccc(OC)c(OC)c3)cc2c1
- Activity [4]: -9.6%

Structure (SMILES): CC[C@H](C)C(=O)O[C@H]1C[C@@H](C)C=C2C=C[C@H](C)[C@H](CC[C@@H]3C[C@@H](O)CC(=O)O3)[C@H]21 [LOVASTATIN]
- Activity (Mus musculus [26]): 0.095 g/cm2
- Activity (Mus musculus [27]): 0.07 g/cm2
- Activity (Mus musculus [28]): Active
- Activity (Mus musculus [1]): Active
- Activity [29]: 20.9%
- Activity (Mus musculus [30]): 0.046 g/cm2
- Activity (Mus musculus [31]): 7.44%
- Activity (Mus musculus [32]): 6.22%
- Activity (Mus musculus [33]): 6.64%
- Activity (Mus musculus [34]): 6.59 µm

Structure (SMILES): CCOC(=O)c1cc2cc(Cl)cc(Cl)c2o1
- Activity [4]: -1.6%

Structure (SMILES): CCOC(=O)c1ccc2sc(C(=O)/C=C/c3ccc(OC)cc3)cc2c1
- Activity [4]: 1.7%
